Test results: ChEMBL document CHEMBL4411269, “Required Immunoproteasome Subunit Inhibition Profile for Anti-Inflammatory Efficacy and Clinical Candidate KZR-616 ((2 S,3 R)- N-(( S)-3-(Cyclopent-1-en-1-yl)-1-(( R)-2-methyloxiran-2-yl)-1-oxopropan-2-yl)-3-hydroxy-3-(4-methoxyphenyl)-2-(( S)-2-(2-morpholinoacetamido)propanamido)propenamide)” (J Med Chem, 2018)
The source made the active and inactive calls. The calls are words filed in the database; no cut-off is given here.

Tests used:
[1] = molecular target: T1, Proteasome subunit beta type-8 (Homo sapiens, UniProt P28062); experiment: Inhibition of LMP7 in human MOLT4 cells by ELISA; assay type: cell-based
T1 sequence (P28062 whole entry): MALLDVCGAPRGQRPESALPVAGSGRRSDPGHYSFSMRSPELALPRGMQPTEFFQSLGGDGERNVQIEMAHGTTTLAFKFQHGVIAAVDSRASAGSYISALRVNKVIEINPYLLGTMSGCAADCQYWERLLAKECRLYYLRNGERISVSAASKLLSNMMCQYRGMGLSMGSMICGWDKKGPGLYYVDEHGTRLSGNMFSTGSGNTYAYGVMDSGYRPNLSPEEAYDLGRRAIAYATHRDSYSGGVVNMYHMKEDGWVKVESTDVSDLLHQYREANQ

[2] = molecular target: Proteasome subunit beta type-2 (Mus musculus, UniProt Q9R1P3); experiment: Inhibition of 20S proteosome beta 2 in mouse A20 cells by ELISA; assay type: cell-based
Sequence of Proteasome subunit beta type-2 (Q9R1P3 whole entry): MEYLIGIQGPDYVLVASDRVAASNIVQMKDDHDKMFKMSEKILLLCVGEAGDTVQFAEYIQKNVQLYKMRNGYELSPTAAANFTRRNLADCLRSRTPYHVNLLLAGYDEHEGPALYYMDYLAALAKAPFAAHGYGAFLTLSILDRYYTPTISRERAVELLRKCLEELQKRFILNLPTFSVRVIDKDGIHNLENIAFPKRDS

PBMC [3] = experiment: Antiinflammatory activity in human PBMC assessed as reduction in LPS-stimulated IL-6 expression at 250 nM preincubated for 1 hr followed by LPS stimulation measured after 24 hrs by ELISA; assay type: functional, cell-based
Summary of the method: (§1)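 Cryopreserved healthy-donor PBMC in RPMI 1640 with 5% heat-inactivated FBS, 250 000 cells/well. Compound (0.1% DMSO final) for 1 h at 37 °C, 5% CO2, then 4 washes with medium. Stimulated with 1 μg/mL LPS for 24 h; supernatant TNFα, IL-6 and IL-12/23p40 by electrochemiluminescent immunoassay. Mean level relative to DMSO controls, n = 6.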

PBMC [4] = experiment: Antiinflammatory activity in human PBMC assessed as reduction in LPS-stimulated p40 subunit of […] expression at 250 nM preincubated for 1 hr followed by LPS stimulation measured after 24 hrs by ELISA; assay type: functional, cell-based; summary of the method: as §1
PBMC [5] = experiment: Antiinflammatory activity in human PBMC assessed as reduction in anti-CD3/CD28 antibody-stimulated TNF-alpha expression at 250 nM preincubated for 1 hr followed by anti-CD3/CD28 antibody stimulation measured after 24 hrs by ELISA; assay type: functional, cell-based
Summary of the method: (§2)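 Healthy-donor PBMC, thawed from cryopreservation, 250 000 cells/well in RPMI 1640/5% FBS. Pretreated 1 h at 37 °C with compound alone or combined (0.1% DMSO final), washed 4 times, then stimulated 24 h with anti-CD3 and anti-CD28 antibodies. TNFα and IFNγ in supernatants by electrochemiluminescent ELISA; expressed relative to DMSO-treated controls (n = 6).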

[6] = molecular target: T2, Proteasome subunit beta type-8 (Homo sapiens) (UniProt P28062); experiment: Inhibition of LMP7 in human PBMC at 250 nM by ELISA
T2 sequence (whole entry): T1 sequence (P28062 whole entry)
Summary of the method: (§3)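 Cryopreserved healthy-donor human PBMC in RPMI 1640 with 5% heat-inactivated FBS, exposed to compound (0.1% DMSO final) for 1 h at 37 °C, 5% CO2, then washed. Subunit-specific active-site occupancy read by ProCISE: biotinylated active-site probe binding, denaturation, streptavidin capture, subunit-specific antibody and HRP chemiluminescence. Signal normalized to protein and expressed relative to DMSO controls.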

[7] = molecular target: T3, Proteasome subunit beta type-9 (Homo sapiens) (UniProt P28065); experiment: Inhibition of LMP2 in human PBMC at 250 nM by ELISA; summary of the method: as §3
T3 sequence (whole entry): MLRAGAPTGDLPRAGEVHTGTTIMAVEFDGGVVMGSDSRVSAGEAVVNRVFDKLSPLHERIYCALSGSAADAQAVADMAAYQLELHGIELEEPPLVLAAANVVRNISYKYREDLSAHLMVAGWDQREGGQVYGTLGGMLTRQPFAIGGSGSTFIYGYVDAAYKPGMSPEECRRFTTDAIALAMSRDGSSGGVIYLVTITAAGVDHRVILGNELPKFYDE

[8] = molecular target: T4, Proteasome subunit beta type-10 (Homo sapiens) (UniProt P40306); details: at 250 nM
T4 sequence (whole entry): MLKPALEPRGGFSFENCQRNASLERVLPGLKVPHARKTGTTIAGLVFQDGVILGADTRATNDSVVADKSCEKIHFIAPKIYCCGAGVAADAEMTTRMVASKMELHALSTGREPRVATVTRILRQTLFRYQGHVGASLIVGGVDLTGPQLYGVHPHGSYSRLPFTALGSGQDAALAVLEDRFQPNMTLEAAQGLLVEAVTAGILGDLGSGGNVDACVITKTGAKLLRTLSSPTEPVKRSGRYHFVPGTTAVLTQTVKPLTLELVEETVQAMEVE

PBMC [9] = experiment: Antiinflammatory activity in human PBMC assessed as reduction in LPS-stimulated IL-6 expression at 125 nM preincubated for 1 hr followed by LPS stimulation measured after 24 hrs by ELISA; assay type: functional, cell-based; summary of the method: as §1
PBMC [10] = experiment: Antiinflammatory activity in human PBMC assessed as reduction in LPS-stimulated p40 subunit of […] expression at 125 nM preincubated for 1 hr followed by LPS stimulation measured after 24 hrs by ELISA; assay type: functional, cell-based; summary of the method: as §1
PBMC [11] = experiment: Antiinflammatory activity in human PBMC assessed as reduction in anti-CD3/CD28 antibody-stimulated IFN-gamma expression at 125 nM preincubated for 1 hr followed by anti-CD3/CD28 antibody stimulation measured after 24 hrs by ELISA; assay type: functional, cell-based; summary of the method: as §2
Mus musculus [12] = experiment: In vivo inhibition of proteosome beta 5 in Balb/c mouse kidney at 20 mg/kg, iv followed by dosing repeat on day 6, 8, 11, 13 and 15 and measured on 1 hr post last dose; assay type: functional, organism-based
Summary of the method: (§4)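 BALB/c mice dosed iv bolus in 10% sulfobutyl ether−β-cyclodextrin/10 mM sodium citrate pH 3.5; tissues taken 1 h after administration. Splenocytes strained and red cells lysed; kidney frozen, then bead-homogenized. Hypotonic lysate (20 mM Tris pH 8, 5 mM EDTA) at 1 mg/mL (spleen) or 5 mg/mL (kidney) run in the ProCISE active-site ELISA. Background-subtracted, protein-normalized activity relative to vehicle animals; n = 3.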

Mus musculus [13] = experiment: In vivo inhibition of LMP2 in Balb/c mouse splenocytes at 20 mg/kg, iv followed by dosing repeat on day 6, 8, 11, 13 and 15 and co-treated with 5 mg/kg, iv KZR-504 and measured on 1 hr post last dose; assay type: functional, organism-based; summary of the method: as §4
[14] = Toxicity in Balb/c mouse assessed as change in body weight at 20 mg/kg, iv followed by dosing repeat on day 6, 8, 11, 13 and 15 and measured until day 18; assay type: organism-based; details: in vivo
[15] = Toxicity in Balb/c mouse assessed as effect on cage-side observations at 20 mg/kg, iv followed by dosing repeat on day 6, 8, 11, 13 and 15 and measured until day 18; assay type: organism-based; details: in vivo
[16] = molecular target: T4, Proteasome subunit beta type-10 (Homo sapiens); experiment: Inhibition of MECL1 in human PBMC at 125 nM by ELISA; summary of the method: as §3
[17] = Toxicity in Balb/c mouse assessed as effect on cage-side observations at 20 mg/kg, iv followed by dosing repeat on day 6, 8, 11, 13 and 15 and co-treated with 5 mg/kg, iv KZR-504 and measured until day 18; assay type: organism-based; details: in vivo

IC50 [1] [nM]	IC50 [2] [nM]	inhibition [6]	inhibition [7]	inhibition [8]	inhibition [16]	Compound	Activity (PBMC [3])	Activity (PBMC [4])	Activity (PBMC [5])	Activity (PBMC [9])	Activity (PBMC [10])	Activity (PBMC [11])	inhibition (Mus musculus [12])	inhibition (Mus musculus [13])	Activity [14]	Activity [15]	Activity [17]
346	573	Active	Active	Active	–	Cc1ccc(CC[C@H](NC(=O)[C@H](Cc2ccccc2)NC(=O)[C@H](CC(C)C)NC(=O)CN2CCCCCC2)C(=O)[C@@]2(C)CO2)cc1	inactive	inactive	inactive	–	–	–	–	–	–	–	–
–	–	–	–	–	Active	COc1ccc(C[C@H](NC(=O)[C@@H](C)NC(=O)[C@H]2CC[C@H](O)CC2)C(=O)N[C@@H](CC2=CCCC2)C(=O)[C@@]2(C)CO2)cc1	–	–	–	inactive	Active	Active	Active	Active	Non-Toxic	Non-Toxic	Non-Toxic
39	857	–	–	–	–	COc1ccc([C@@H](O)[C@H](NC(=O)[C@H](C)NC(=O)CN2CCOCC2)C(=O)N[C@@H](CC2=CCCC2)C(=O)[C@@]2(C)CO2)cc1 [ZETOMIPZOMIB]	Active	Active	Active	–	–	–	–	–	–	–	–
